This passage reports MIC results from ChEMBL document CHEMBL1153363, “Structure-activity relationships for a series of quinoline-based compounds active against replicating and nonreplicating Mycobacterium tuberculosis” (J Med Chem, 2009).

As usually defined, the MIC is the least concentration at which growth counts as inhibited.

Format in all cases: functional
Conditions in all cases: 168 h

The subject of assay [1] is Mycobacterium tuberculosis. Put plainly: Antitubercular activity against isoniazid-resistant Mycobacterium tuberculosis H37Rv ATCC 27294 after 7 days by microplate alamar blue assay. In outline: (§1)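 12.8 mM DMSO stocks; two-fold dilutions in Middlebrook 7H12 broth, final 128 to 0.5 µM. Inoculum 2 × 10⁵ cfu/mL, 37 °C. On day 7, Tween 80 plus Alamar Blue added; fluorescence read (ex 530/em 590 nm) after 16-24 h more. MIC = lowest concentration giving ≥90% fluorescence drop versus bacteria-only controls; mean of two runs. RMP and INH positive controls.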
For orientation: Alamar Blue is a resazurin reagent that responds to reducing activity.

Assay [2] deals with Mycobacterium tuberculosis. Put plainly: Antitubercular activity against rifampin-resistant Mycobacterium tuberculosis H37Rv ATCC 27294 after 7 days by microplate alamar blue assay. The method, boiled down: as §1
Assay [3] deals with Mycobacterium tuberculosis. Put plainly: Antitubercular activity against streptomycin-resistant Mycobacterium tuberculosis H37Rv ATCC 27294 after 7 days by microplate alamar blue assay. The method, boiled down:
as §1

The structures appear in SMILES notation. Converted amounts (≈) assume the structure as drawn.

On to `CCOC(=O)c1cc(-c2cccc(Oc3cc(C(F)(F)F)nc4ccccc34)c2)on1`, for which the MIC in assay [1] was found to be 1.63 µM (≈ 0.698 µg/mL); in assay [2], 1.27 µM (≈ 0.544 µg/mL); in assay [3], 1.4 µM (≈ 0.6 µg/mL).

Regarding `CCOC(=O)c1cc(COc2cc(C(F)(F)F)nc3cc(C(F)(F)F)cc(C(F)(F)F)c23)on1`, the MIC is 0.98 µM (≈ 0.492 µg/mL) in assay [1], 0.99 µM (≈ 0.497 µg/mL) in assay [2] and 1.55 µM (≈ 0.779 µg/mL) in assay [3].

`NNC(=O)c1ccncc1` [ISONIAZID]: the MIC in assay [1] was above 128 µM; in assay [2], 0.43 µM (≈ 0.059 µg/mL); in assay [3] it was 0.45 µM (≈ 0.0617 µg/mL).

On to `CO[C@H]1/C=C/O[C@@]2(C)Oc3c(C)c(O)c4c(O)c(c(/C=N/N5CCN(C)CC5)c(O)c4c3C2=O)NC(=O)/C(C)=C\C=C\[C@H](C)[C@H](O)[C@@H](C)[C@@H](O)[C@@H](C)[C@H](OC(C)=O)[C@@H]1C` [RIFAMPIN], for which the MIC in assay [1] was 0.06 µM (≈ 0.0494 µg/mL); in assay [2] it was above 32 µM; in assay [3], 0.05 µM (≈ 0.0411 µg/mL).

`CN[C@@H]1[C@H](O[C@H]2[C@H](O[C@H]3[C@H](O)[C@@H](O)[C@H](N=C(N)N)[C@@H](O)[C@@H]3N=C(N)N)O[C@@H](C)[C@]2(O)C=O)O[C@@H](CO)[C@H](O)[C@H]1O` [STREPTOMYCIN]: the values for the MIC in assay [1], in assay [2] and in assay [3] were 0.38 µM (≈ 0.221 µg/mL), 0.2 µM (≈ 0.116 µg/mL) and above 32 µM, respectively.
